# Wee1 degr inh – human Wee1 degradation inhibition, primary screen. reporter increase, % at 5 µM. 220,000 tested, 1.2% active. AID 1321. HeLa Luc-Wee1K328M stability, luciferase luminescence; 100% = proteasome inhibitor MG132 effect. P30291;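 active means activation above the mean of all tested compounds plus 3 SD, set per screening run, cut at about 8.8% in these data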;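 further: cells exposed to compound for 20 h before luminescence read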
# Target sequence (P30291 whole entry K328M): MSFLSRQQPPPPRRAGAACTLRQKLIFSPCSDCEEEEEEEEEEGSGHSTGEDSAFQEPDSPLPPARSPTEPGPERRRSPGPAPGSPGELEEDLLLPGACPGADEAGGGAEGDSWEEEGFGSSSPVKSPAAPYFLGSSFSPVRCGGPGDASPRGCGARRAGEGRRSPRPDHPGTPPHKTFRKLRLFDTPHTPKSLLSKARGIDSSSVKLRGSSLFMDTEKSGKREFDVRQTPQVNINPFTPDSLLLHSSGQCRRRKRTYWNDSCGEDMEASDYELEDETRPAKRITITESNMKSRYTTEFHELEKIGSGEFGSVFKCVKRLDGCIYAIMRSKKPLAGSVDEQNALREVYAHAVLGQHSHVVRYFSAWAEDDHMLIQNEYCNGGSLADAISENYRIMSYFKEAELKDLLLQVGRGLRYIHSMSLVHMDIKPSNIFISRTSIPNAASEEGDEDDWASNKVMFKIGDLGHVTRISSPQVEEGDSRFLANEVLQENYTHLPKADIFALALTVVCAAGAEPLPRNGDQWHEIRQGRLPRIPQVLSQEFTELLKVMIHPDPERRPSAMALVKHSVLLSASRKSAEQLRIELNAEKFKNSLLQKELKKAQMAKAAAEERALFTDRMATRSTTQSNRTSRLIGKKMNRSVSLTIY
# 14-3-3 Bad PPI – disrupts binding of bovine 14-3-3 zeta to phospho-Bad peptide; P63103; TR-FRET 14-3-3zeta/Dy647-pBad peptide displacement, 1 h; inhibition, % at 21.7 µM; 220,000 tested, 0.71% active; AID 781;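 active means inhibition above about 70%, limit read from the data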
# NCF1 inh – p47phox (human) inhibition; P14598; p47phox/p22phox peptide binding, fluorescence polarization, 2 h; inhibition, % at 24.7 µM; 220,000 tested, 0.53% active; AID 1274
# eIF4E 4G PPI – blocks eIF4E binding to eIF4G; inhibition, % at 21.7 µM; TR-FRET eIF4E-eIF4GI(517-606) binding, 2 h; AID 782; 220,000 tested, 0.37% active; P63073+Q04637
# RBBP9 inhibitor – inhibitors of human serine hydrolase RBBP9; AID 1515; 220,000 tested, 0.2% active; inhibition, % at 7.94 µM; recombinant RBBP9, FP-Rh probe fluorescence polarization;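 active means inhibition above the campaign mean of all tested compounds plus 3 SD, cut at about 14% in these data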
#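 Test system: recombinant human RBBP9; Timing: 30 min then 45 min, 25 °C; Detection: fluorescence polarization; Control set: RBBP9 with DMSO as uninhibited control, no-protein wells as full inhibition; Compound dosing: one concentration, 7.94 µM nominal, 0.794% DMSO; Probe or stimulus: FP-Rh activity-based probe, 375 nM before mixing.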
# RBBP9 inh conf – human RBBP9 inhibition, confirmation | shares compounds with RBBP9 inhibitor | recombinant RBBP9, FP-Rh probe fluorescence polarization | inhibition, % at 7.94 µM | 410 tested, 36% active;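 active means inhibition above the hit cutoff derived for the primary screen, cut at about 15% in these data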
# A number is an active result; i = inactive; nt = no result shown. Shown are actives, neighbours in structure and some others; about 2.8% of the full set was active somewhere.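 How the source made its calls, unless noted: active means inhibition above about 30% (limit read from the data); inactive means the rest.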
SMILES,Wee1 degr inh,14-3-3 Bad PPI,NCF1 inh,eIF4E 4G PPI,RBBP9 inhibitor,RBBP9 inh conf
COc1ccc(C(=O)Nc2ccc(N3CCCC3)cc2)cc1,i,nt,i,nt,i,nt
Cc1cccc2cc(CN(CCCN(C)C)C(=S)NCCc3ccccc3)c(=O)[nH]c12,i,i,i,i,17,27
CNC(=S)NNc1nncc2ccccc12,i,i,i,i,i,nt
C/C(=N/OC(=O)c1ccc(C)cc1)c1cccs1,i,i,i,i,16,18
O=C1CNC(=O)N1CC(=O)N1CCCc2ccccc21,i,i,i,i,i,nt
C/C(=N\OC(=O)c1ccc(Cl)cc1)c1nccs1,i,i,i,i,34,80
O=C(NN1C(=O)/C(=C/C=C/c2ccco2)SC1=S)c1ccccc1O,i,75,i,36,23,15
O=C(O)c1ccc(NC2=Nc3cccc4cccc2c34)cc1,i,i,i,i,15,i
O=C(NCCCN1CCOCC1)C1CC(=O)N(CCc2ccccc2)C1 (stereo unspecified),i,i,i,i,i,nt
COC(=O)c1ccc(Oc2nc(NC(C)(C)C)nc(N3CCOCC3)n2)cc1,i,i,i,i,i,nt
CCCn1c(NCCO)nc2ccccc21,i,i,i,i,i,nt
COc1cc(OC)cc(C(=O)N[C@H](C(=O)Nc2nc3ccc(S(C)(=O)=O)cc3s2)C(C)C)c1,i,i,i,i,i,nt
